Series [1] can be described thus: solubility in Matrigel compared to aqueous media. Format: physicochemical.
For series [2], the system named is IgD2 domain from human VEGFR-3. In words: VEGF-C binding to recombinant VEGFR-3 IgD2. To be noted: synthetic peptide added; FLISA, duplicate wells.
Series [3] can be described thus: presence in the vitreous humor after topical application. Format: in vivo. The conditions noted are these: applied topically.
A further series has as its system human PDGFR-β. In words: growth factor binding assay. The conditions noted are these: PDGF-BB 20 ng/ml; peptide 100 μg/ml; FLISA, duplicate wells. An outline of the steps: (§1)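 Human FGFR-1 or PDGFR-β coated at 200 ng per well in PBS overnight at 4°C and blocked. Wells incubated with human FGF-1 or PDGF-BB (each 20 ng/ml) in PBS with 10% (v/v) DMSO and 10% blocking buffer, with or without peptide (100 μg/ml). Bound ligand detected with goat antiserum (1:200), then IRDye 680LT anti-goat, by infrared fluorescence. Duplicate wells; ANOVA with Tukey.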

In series [4] the test system is IgD2-3 domains from human VEGFR-3. The series can be described thus: VEGF-C binding to recombinant VEGFR-3 IgD2-3. To be noted: synthetic peptide added; FLISA, duplicate wells.
The next series concerns human FGFR-1. The series can be described thus: growth factor binding assay. To be noted: FGF-1 20 ng/ml; peptide 100 μg/ml; FLISA, duplicate wells. An outline of the steps:
as §1

In series [5] the test system is human VEGFR-1. In words: FLISA binding assay, NRP-2 to VEGFR-1. To be noted: rat NRP-2; peptide 100 μg/ml; FLISA, duplicate wells. In a few lines:
(§2)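 Human VEGFR-1 extracellular domain coated at 200 ng per well in PBS overnight at 4°C, then blocked with Odyssey blocking buffer. Wells incubated with NRP-1 or NRP-2 in PBS with 10% (v/v) DMSO and 10% blocking buffer, with or without peptide (100 μg/ml). Bound NRP detected with goat anti-NRP-1 or anti-NRP-2 serum (1:100), then IRDye 680LT anti-goat, by infrared scanning. Duplicate wells; ANOVA with Tukey.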

The test system of series [6] is human VEGFR-1. In words: FLISA binding assay, NRP-1 to VEGFR-1. The conditions noted are these: human NRP-1; peptide 100 μg/ml; FLISA, duplicate wells. An outline of the steps: as §2

As for WVCSGG, the “solubility in Matrigel” value in series [1] is “fairly soluble in Matrigel compared to aqueous media”. Also, in series [2], the “inhibition of VEGF-C binding to IgD2” value is “both prevented binding of VEGF-C to IgD2 and IgD2-3”. Also, the “presence in the vitreous humor after topical application” value in series [3] is “not found in the vitreous humor if applied topically to the retina”. Moreover, in the series on human PDGFR-β, the “effect on binding of PDGF-BB to PDGFR-β” value is given as “no effect”. Besides, the “inhibition of VEGF-C binding to IgD2-3” value in series [4] was “both prevented binding of VEGF-C to IgD2 and IgD2-3”. In addition, the “effect on binding of basic human FGF to FGFR-1α” value in the series on human FGFR-1 is on record as “no effect”. The “effect on NRP-2 interaction with VEGFR-1” value in the series with human VEGFR-1 [5] is recorded as “not affected by peptide PCAIWF or WVCSGG”. In addition, the “effect on NRP-1 interaction with VEGFR-1” value in the series with human VEGFR-1 [6] is given as “not affected by peptide PCAIWF or WVCSGG”.

The record behind these values is PMC5091360 (Science Advances, 2016).
